# Laboratory results from paper PMC12062833 (RSC Medicinal Chemistry, 2025).
# “Also recorded” adds a separate entry of the source.
# Key:
# [1] = system: LN-229 glioblastoma cells; test: Antiproliferative assay; format: cell-based; conditions: Homo sapiens, LN-229, 72 h, read-out: IC50 LN-229
# Procedure, shortened: (§1)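 Adherent lines were seeded at 500 (Capan-1), 1000 (LN-229, HCT-116) or 1500 (NCI-H460) cells/well and dosed after overnight incubation. Suspension lines were seeded at 2500 (HL-60, K-562, Z-138) or 5500 (DND-41) cells/well directly onto compound. Seven 5-fold concentrations ran from 100 to 0.006 μM for 72 h. Viability was read as MTS absorbance at 490 nm after 3 h, and IC50 was derived from OD values. Two independent experiments.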
# [2] = system: Klebsiella pneumoniae (ATCC 27736); test: Antibacterial MIC, macrodilution method, K. pneumoniae; format: cell-based; conditions: ATCC27736, read-out: MIC K. pneumoniae
# Procedure, shortened: (§2)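 CLSI M07-A9 tube macrodilution. Strains were grown overnight on nutrient agar at 37 °C, and colonies were suspended in Mueller-Hinton broth. Inoculum was 1 × 10^6 per mL (5 × 10^5 per mL in test). DMSO stock was 5120 μg/mL. Final concentrations were 256 to […] in 2 mL. Tubes were incubated at 37 °C for 16–20 h. Controls were inoculum with and without 1% DMSO, and broth alone.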
# [3] = system: HL-60 acute myeloid leukemia cells; test: Antiproliferative assay; format: cell-based; conditions: Homo sapiens, HL-60, 72 h, read-out: IC50 HL-60
# Procedure, shortened: as §1
# [4] = system: Staphylococcus aureus (ATCC 25923); test: Antibacterial MIC, macrodilution method, S. aureus; format: cell-based; conditions: ATCC25923, read-out: MIC S. aureus
# Procedure, shortened: as §2
# [5] = system: eight human tumor cell lines; test: Antiproliferative assay, span over the panel of tumor cell lines; format: cell-based; conditions: 72 h, read-out: IC50 range across tested tumor cell lines
# Procedure, shortened: as §1
# [6] = system: Capan-1 pancreatic adenocarcinoma cells; test: Antiproliferative assay; format: cell-based; conditions: Homo sapiens, CAPAN-1, 72 h, read-out: IC50 Capan-1
# Procedure, shortened: as §1
# [7] = system: Escherichia coli (ATCC 25922); test: Antibacterial MIC, macrodilution method, E. coli; format: cell-based; conditions: ATCC25922, read-out: MIC E. coli
# Procedure, shortened: as §2
# [8] = system: K-562 chronic myeloid leukemia cells; test: Antiproliferative assay; format: cell-based; conditions: Homo sapiens, K562, 72 h, read-out: IC50 K-562
# Procedure, shortened: as §1
# [9] = system: HCT-116 colon carcinoma cells; test: Antiproliferative assay; format: cell-based; conditions: Homo sapiens, HCT-116, 72 h, read-out: IC50 HCT-116
# Procedure, shortened: as §1
# [10] = system: NCI-H460 non-small cell lung cancer cells; test: Antiproliferative assay; format: cell-based; conditions: Homo sapiens, NCI-H460, 72 h, read-out: IC50 NCI-H460
# Procedure, shortened: as §1
# [11] = system: Pseudomonas aeruginosa (ATCC 9027); test: Antibacterial MIC, macrodilution method, P. aeruginosa; format: cell-based; conditions: ATCC9027, read-out: MIC P. aeruginosa
# Procedure, shortened: as §2
# [12] = system: Enterococcus faecalis (ATCC 29212); test: Antibacterial MIC, macrodilution method, E. faecalis; format: cell-based; conditions: MHB, 37 °C
# [13] = system: Z-138 non-Hodgkin's lymphoma cells; test: Antiproliferative assay; format: cell-based, human; conditions: read-out: IC50 Z-138; 72 h incubation, two independent experiments
# Procedure, shortened: as §1
# salmon sperm DNA = test: Fluorescent intercalator displacement; format: binding; conditions: tested at 250, 100 and 40 μM; result in words
# Procedure, shortened: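 Competitive fluorescence-polarization displacement. Acridine orange (50 nM) and salmon sperm DNA (6 μg/mL) were mixed with test compound at 250, 100 or 40 μM in HEN buffer (10 mM HEPES pH 7.5, 1 mM EDTA, 100 mM NaCl). Mixtures stood 20 min in the dark. mP was normalized to the DMSO control, with mitoxantrone (10 μM) as positive control.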
# PBMC from healthy donors = test: Cytotoxicity test on normal peripheral blood mononuclear cells; format: cell-based, human; conditions: PBMC of two healthy donors, 72 h, result in words
SMILES,IC50 [1] [µM],MIC [2] [mg/L],IC50 [3] [µM],MIC [4] [mg/L],IC50 [6] [µM],MIC [7] [mg/L],IC50 [8] [µM],IC50 [9] [µM],IC50 [10] [µM],MIC [11] [mg/L],MIC E. faecalis [12] [mg/L],IC50 [13] [µM],IC50 [5] [µM],"DNA intercalation (acridine orange displacement, fluorescence polarization) (salmon sperm DNA)",Impact on viability of normal PBMC (MTS) (PBMC from healthy donors; 100 to 0.006 μM),"Dead and apoptotic PBMC (propidium iodide, caspase 3/7, IncuCyte) (PBMC from healthy donors)"
"Clc1ccc2nc(-c3ccc(OCCN4CCOCC4)cc3)[nH]c2c1 [Compound 16, 4-(2-(4-(6-Chloro-1H-benzo[d]imidazol-2-yl)phenoxy)ethyl)morpholine]",> 100,> 256,51.6 ± 1.5,64,45 ± 5.1,256,37.3 ± 3.9,> 100,> 100,> 256,0.25,,37.3 to 79.8,,,
"O=C(COc1ccc(-c2nc3ccc(Cl)cc3[nH]2)cc1)N1CCOCC1 [Compound 17, 2-(4-(6-Chloro-1H-benzo[d]imidazol-2-yl)phenoxy)-1-morpholinoethan-1-one]",> 100,> 256,> 100,> 256,28.5 ± 4.4,> 256,> 100,> 100,> 100,> 256,0.5,,,,,
"Fc1cc(-c2nc3ccc(Cl)cc3[nH]2)ccc1OCCN1CCOCC1 [Compound 24, 4-(2-(4-(6-Chloro-1H-benzo[d]imidazol-2-yl)-2-fluorophenoxy)ethyl)morpholine]",> 100,> 256,> 100,> 256,> 100,> 256,> 100,> 100,> 100,> 256,,≥ 80.5,,,,
"CCN(CC)CCOc1ccc(-c2nc3ccc(Cl)cc3[nH]2)cc1F [Compound 23, 2-(4-(6-Chloro-1H-benzo[d]imidazol-2-yl)-2-fluorophenoxy)-N,N-diethylethan-1-amine]",5 ± 1.3,> 256,4.4 ± 0.5,256,2.2 ± 0.5,256,2 ± 0.7,9.4 ± 1.2,2.3 ± 0.8,> 256,,,2 to 9.4,scored best in the binding assay,"Only at the highest tested concentration (100 μM), there was an impact on the viability of these normal cells",caused apoptosis in normal cells only at the highest applied concentration of 100 μM; also recorded: an increase in the number of dead and apoptotic cells was observed at 100 μM

# Further lines, with some results ahead:
IC50 [1] [µM],MIC [2] [mg/L],IC50 [3] [µM],MIC [4] [mg/L],IC50 [6] [µM],MIC [7] [mg/L],IC50 [8] [µM],IC50 [9] [µM],IC50 [10] [µM],MIC [11] [mg/L],MIC E. faecalis [12] [mg/L],IC50 [13] [µM],SMILES,IC50 [5] [µM],"DNA intercalation (acridine orange displacement, fluorescence polarization) (salmon sperm DNA)",Impact on viability of normal PBMC (MTS) (PBMC from healthy donors; 100 to 0.006 μM),"Dead and apoptotic PBMC (propidium iodide, caspase 3/7, IncuCyte) (PBMC from healthy donors)"
> 100,> 256,> 100,> 256,> 100,> 256,> 100,> 100,> 100,> 256,,≥ 64.8,"O=C(COc1ccc(-c2nc3ccc(Cl)cc3[nH]2)cc1F)N1CCOCC1 [Compound 25, 2-(4-(6-Chloro-1H-benzo[d]imidazol-2-yl)-2-fluorophenoxy)-1-morpholinoethan-1-one]",,,,
> 100,> 256,> 100,> 256,> 100,> 256,> 100,> 100,> 100,> 256,,,"O=C(COc1ccc(-c2nc3ccc(F)cc3[nH]2)cc1F)N1CCOCC1 [Compound 27, 2-(2-Fluoro-4-(6-fluoro-1H-benzo[d]imidazol-2-yl)phenoxy)-1-morpholinoethan-1-one]",,exhibit clear intercalating properties,,
